In ChEMBL document CHEMBL1138611, “Oxadiazolylindazole sodium channel modulators are neuroprotective toward hippocampal neurones” (J Med Chem, 2009):
The source made the active and inactive calls. No cut-off for these calls is given here.

Legend:
[1] = Inhibition of voltage-gated sodium channel in Wistar rat forebrain synaptosomes assessed as inhibition of [14C]guanidium ion flux; format: subcellular, Brain
Hippocampus [2] = assay: Neuroprotective activity in Wistar rat hippocampal slices assessed as ATP concentration at 50 uM relative to tetrodotoxin; format: functional
[3] = Displacement of [3H]BW202W92 from voltage-gated sodium channel in Wistar rat forebrain synaptosomes by liquid scintillation counting; format: subcellular, Brain
Cytochrome P450 1A2 = target: T1, Cytochrome P450 1A2 (Homo sapiens, UniProt P05177); assay: Inhibition of human recombinant CYP1A2; format: ADME
T1 sequence (P05177 whole entry): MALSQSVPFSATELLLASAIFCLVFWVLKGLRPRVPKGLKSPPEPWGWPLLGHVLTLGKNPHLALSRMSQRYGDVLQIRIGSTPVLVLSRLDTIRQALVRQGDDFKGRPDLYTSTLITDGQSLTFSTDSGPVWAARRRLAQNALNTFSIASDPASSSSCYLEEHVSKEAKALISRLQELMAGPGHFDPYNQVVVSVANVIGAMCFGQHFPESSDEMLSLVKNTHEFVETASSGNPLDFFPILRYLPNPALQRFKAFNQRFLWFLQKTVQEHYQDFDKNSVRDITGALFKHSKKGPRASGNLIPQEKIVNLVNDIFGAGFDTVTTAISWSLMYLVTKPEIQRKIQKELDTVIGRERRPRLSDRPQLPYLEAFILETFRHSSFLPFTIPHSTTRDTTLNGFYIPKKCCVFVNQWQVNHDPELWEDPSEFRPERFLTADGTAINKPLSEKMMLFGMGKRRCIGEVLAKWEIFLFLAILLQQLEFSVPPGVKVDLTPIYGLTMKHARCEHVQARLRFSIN

[4] = target: Sodium channel protein type 1 subunit alpha (Homo sapiens) (UniProt P35498); assay: Inhibition of human Nav1.1 expressed in HEK293 cells assessed as change in membrane potential using MP-red voltage sensitive dye at 10 uM; format: cell-based
In short: (§1)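 Human Nav isoforms stably expressed in HEK293 cells with β1 subunit (Nav1.8 without β subunit), with tetrodotoxin sensitivity checked. Membrane potential change read with MP-red voltage-sensitive dye kit. Single-concentration screen at 10 µM gives percent inhibition as mean of duplicates, or an IC50 in µM where determined. Compounds come from 1 or 10 mM DMSO stocks diluted in assay buffer.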

[5] = target: Sodium channel protein type 2 subunit alpha (Homo sapiens) (UniProt Q99250); assay: Use-dependent inhibition of human Nav1.2 expressed in HEK293 cells at 10 uM using double-pulse protocol by patch clamp technique; format: cell-based
In short: (§2)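 Human Nav1.2 or Nav1.6 in HEK293 cells, automated patch clamp at room temperature with 5 min exposure. Holding potential -80 mV, prepulse -120 mV, then P1 to 0 mV for 200 ms, 200 ms at -80 mV, and P2 to 0 mV for 20 ms, repeated at 0.1 Hz. Use-dependent inhibition I = (1 − P2T/P1T) × P1C/P2C × 100; mean of duplicates.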

[6] = target: Nav1.5 (sodium channel protein type 5 subunit alpha) (Homo sapiens, UniProt Q14524); assay: Inhibition of human Nav1.5 expressed in HEK293 cells assessed as change in membrane potential using MP-red voltage sensitive dye at 10 uM; format: cell-based; details: HEK293 cells expressing human Nav1.5; in short: as §1
[7] = target: Sodium channel protein type 2 subunit alpha (Homo sapiens) (UniProt Q99250); assay: Inhibition of human Nav1.2 expressed in HEK293 cells assessed as change in membrane potential at 10 uM by patch clamp technique; format: cell-based
In short: (§3)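 Automated parallel whole-cell patch clamp at room temperature on human Nav1.2 or Nav1.6 in HEK293 cells. Each exposure lasts 5 min, at 10 and 50 µM (lamotrigine on Nav1.2 at 30 and 100 µM), with two to four cells per concentration. Peak current inhibition is given as percent, mean of duplicate experiments (n = 2) unless noted otherwise.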

[8] = target: T2, Sodium channel protein type 8 subunit alpha (Homo sapiens, UniProt Q9UQD0); assay: Use-dependent inhibition of human Nav1.6 expressed in HEK293 cells at 50 uM using double-pulse protocol by patch clamp technique; format: cell-based; in short: as §2
[9] = target: Sodium channel protein type 10 subunit alpha (Homo sapiens) (UniProt Q9Y5Y9); assay: Inhibition of human Nav1.8 expressed in HEK293 cells assessed as change in membrane potential using MP-red voltage sensitive dye at 10 uM; format: cell-based; in short: as §1
Rattus norvegicus [10] = species: Rattus norvegicus; assay: Use-dependent inhibition of voltage-gated sodium channel in Sprague-Dawley rat hippocampal neurons at 30 uM using 20 Hz train of 20 voltage steps from -90 mV with duration of 20 ms by voltage clamp technique; format: tissue-based; details: Hippocampus
In short: (§4)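 Whole-cell voltage clamp of dissociated P14-16 Sprague-Dawley rat hippocampal neurons, with compound at 30 µM. A 20 Hz train of 20 voltage steps from -90 mV, each step 3.5 ms or 20 ms, and cumulative depression of peak sodium current during the train compared with control.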

[11] = target: T2, Sodium channel protein type 8 subunit alpha; assay: Inhibition of human Nav1.6 expressed in HEK293 cells assessed as change in membrane potential at 50 uM by patch clamp technique; format: cell-based; in short: as §3
[12] = target: Sodium channel protein type 2 subunit alpha (Homo sapiens) (UniProt Q99250); assay: Inhibition of human Nav1.2 expressed in HEK293 cells assessed as change in membrane potential at 50 uM by patch clamp technique; format: cell-based; in short: as §3
Rattus norvegicus [13] = species: Rattus norvegicus; assay: Use-dependent inhibition of voltage-gated sodium channel in Sprague-Dawley rat hippocampal neurons at 30 uM using 20 Hz train of 20 voltage steps from -90 mV with duration of 3.5 ms by voltage clamp technique; format: tissue-based; details: Hippocampus; in short: as §4
[14] = target: Sodium channel protein type 9 subunit alpha (Homo sapiens) (UniProt Q15858); assay: Inhibition of human Nav1.7 expressed in HEK293 cells assessed as change in membrane potential using MP-red voltage sensitive dye at 10 uM; format: cell-based; in short: as §1
[15] = target: T2, Sodium channel protein type 8 subunit alpha; assay: Inhibition of human Nav1.6 expressed in HEK293 cells assessed as change in membrane potential at 10 uM by patch clamp technique; format: cell-based; in short: as §3
[16] = target: Sodium channel protein type 4 subunit alpha (Homo sapiens) (UniProt P35499); assay: Inhibition of human Nav1.4 expressed in HEK293 cells assessed as change in membrane potential using MP-red voltage sensitive dye at 10 uM; format: cell-based; in short: as §1
[17] = target: Sodium channel protein type 3 subunit alpha (Homo sapiens) (UniProt Q9NY46); assay: Inhibition of human Nav1.3 expressed in HEK293 cells assessed as change in membrane potential using MP-red voltage sensitive dye at 10 uM; format: cell-based; in short: as §1
Cytochrome P450 2D6 = Cytochrome P450 2D6 (Homo sapiens, UniProt P10635); assay: Inhibition of human recombinant CYP2D6; format: ADME
[18] = target: T2, Sodium channel protein type 8 subunit alpha; assay: Use-dependent inhibition of human Nav1.6 expressed in HEK293 cells at 10 uM using double-pulse protocol by patch clamp technique; format: cell-based; in short: as §2
Rattus norvegicus [19] = species: Rattus norvegicus; assay: Voltage-dependent inhibition of voltage-gated sodium channel in Sprague-Dawley rat hippocampal neurons at 30 uM at an initial membrane potential of -90 mV by voltage clamp technique; format: tissue-based; set-up: scale not given: the % may be the effect or the level left; details: Hippocampus
[20] = target: Sodium channel protein type 2 subunit alpha (Homo sapiens) (UniProt Q99250); assay: Use-dependent inhibition of human Nav1.2 expressed in HEK293 cells at 50 uM using double-pulse protocol by patch clamp technique; format: cell-based; in short: as §2
Rattus norvegicus [21] = species: Rattus norvegicus; assay: Voltage-dependent inhibition of voltage-gated sodium channel in Sprague-Dawley rat hippocampal neurons at 30 uM at an initial membrane potential of -70 mV by voltage clamp technique; format: tissue-based; set-up: scale not given: the % may be the effect or the level left; details: Hippocampus
[22] = target: T2, Sodium channel protein type 8 subunit alpha; assay: Inhibition of Nav1.6 using 20 Hz train of 20 voltage steps from -90 mV with duration of 3.5 ms at 30 uM by paired pulse protocol
Rattus norvegicus [23] = species: Rattus norvegicus; assay: Inhibition of […] state of voltage-gated sodium channel in Sprague-Dawley rat hippocampal neurons at 30 uM using 300 ms conditioning voltage step to 0 mV followed by 15 ms period at -90 mV by paired pulse protocol; format: tissue-based; details: Hippocampus
In short: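 Paired-pulse protocol on dissociated P14-16 Sprague-Dawley rat hippocampal neurons, compound at 30 µM. A 300 ms conditioning step to 0 mV (P1), 15 ms at -90 mV, then a 10 ms test step to 0 mV (P2). Tonic inhibition at P1 compared with inhibition at P2 after slow inactivation develops.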

[24] = target: T2, Sodium channel protein type 8 subunit alpha; assay: Inhibition of human Nav1.6 expressed in HEK293 cells assessed as change in membrane potential using MP-red voltage sensitive dye; format: cell-based; in short: as §1
Hippocampus [25] = assay: Neuroprotective activity in Wistar rat hippocampal slices assessed as ATP concentration at 3 uM relative to tetrodotoxin; format: functional
[26] = target: T2, Sodium channel protein type 8 subunit alpha; assay: Inhibition of human Nav1.6 expressed in HEK293 cells assessed as change in membrane potential using MP-red voltage sensitive dye at 10 uM; format: cell-based; in short: as §1
[27] = target: Sodium channel protein type 2 subunit alpha (Homo sapiens) (UniProt Q99250); details: HEK293, 100 uM
Hippocampus [28] = assay: Neuroprotective activity in Wistar rat hippocampal slices assessed as ATP concentration at 30 uM relative to tetrodotoxin; format: functional
[29] = target: Sodium channel protein type 2 subunit alpha (Homo sapiens) (UniProt Q99250); details: HEK293, 30 uM
[30] = target: Sodium channel protein type 2 subunit alpha (Homo sapiens) (UniProt Q99250); details: HEK293, 30 uM; remark: listed apart in the source
[31] = target: Sodium channel protein type 2 subunit alpha (Homo sapiens) (UniProt Q99250); details: HEK293, 100 uM; remark: listed apart in the source

Chain of Sodium channel protein type 10 subunit alpha (Homo sapiens) (Q9Y5Y9 whole entry, looked up): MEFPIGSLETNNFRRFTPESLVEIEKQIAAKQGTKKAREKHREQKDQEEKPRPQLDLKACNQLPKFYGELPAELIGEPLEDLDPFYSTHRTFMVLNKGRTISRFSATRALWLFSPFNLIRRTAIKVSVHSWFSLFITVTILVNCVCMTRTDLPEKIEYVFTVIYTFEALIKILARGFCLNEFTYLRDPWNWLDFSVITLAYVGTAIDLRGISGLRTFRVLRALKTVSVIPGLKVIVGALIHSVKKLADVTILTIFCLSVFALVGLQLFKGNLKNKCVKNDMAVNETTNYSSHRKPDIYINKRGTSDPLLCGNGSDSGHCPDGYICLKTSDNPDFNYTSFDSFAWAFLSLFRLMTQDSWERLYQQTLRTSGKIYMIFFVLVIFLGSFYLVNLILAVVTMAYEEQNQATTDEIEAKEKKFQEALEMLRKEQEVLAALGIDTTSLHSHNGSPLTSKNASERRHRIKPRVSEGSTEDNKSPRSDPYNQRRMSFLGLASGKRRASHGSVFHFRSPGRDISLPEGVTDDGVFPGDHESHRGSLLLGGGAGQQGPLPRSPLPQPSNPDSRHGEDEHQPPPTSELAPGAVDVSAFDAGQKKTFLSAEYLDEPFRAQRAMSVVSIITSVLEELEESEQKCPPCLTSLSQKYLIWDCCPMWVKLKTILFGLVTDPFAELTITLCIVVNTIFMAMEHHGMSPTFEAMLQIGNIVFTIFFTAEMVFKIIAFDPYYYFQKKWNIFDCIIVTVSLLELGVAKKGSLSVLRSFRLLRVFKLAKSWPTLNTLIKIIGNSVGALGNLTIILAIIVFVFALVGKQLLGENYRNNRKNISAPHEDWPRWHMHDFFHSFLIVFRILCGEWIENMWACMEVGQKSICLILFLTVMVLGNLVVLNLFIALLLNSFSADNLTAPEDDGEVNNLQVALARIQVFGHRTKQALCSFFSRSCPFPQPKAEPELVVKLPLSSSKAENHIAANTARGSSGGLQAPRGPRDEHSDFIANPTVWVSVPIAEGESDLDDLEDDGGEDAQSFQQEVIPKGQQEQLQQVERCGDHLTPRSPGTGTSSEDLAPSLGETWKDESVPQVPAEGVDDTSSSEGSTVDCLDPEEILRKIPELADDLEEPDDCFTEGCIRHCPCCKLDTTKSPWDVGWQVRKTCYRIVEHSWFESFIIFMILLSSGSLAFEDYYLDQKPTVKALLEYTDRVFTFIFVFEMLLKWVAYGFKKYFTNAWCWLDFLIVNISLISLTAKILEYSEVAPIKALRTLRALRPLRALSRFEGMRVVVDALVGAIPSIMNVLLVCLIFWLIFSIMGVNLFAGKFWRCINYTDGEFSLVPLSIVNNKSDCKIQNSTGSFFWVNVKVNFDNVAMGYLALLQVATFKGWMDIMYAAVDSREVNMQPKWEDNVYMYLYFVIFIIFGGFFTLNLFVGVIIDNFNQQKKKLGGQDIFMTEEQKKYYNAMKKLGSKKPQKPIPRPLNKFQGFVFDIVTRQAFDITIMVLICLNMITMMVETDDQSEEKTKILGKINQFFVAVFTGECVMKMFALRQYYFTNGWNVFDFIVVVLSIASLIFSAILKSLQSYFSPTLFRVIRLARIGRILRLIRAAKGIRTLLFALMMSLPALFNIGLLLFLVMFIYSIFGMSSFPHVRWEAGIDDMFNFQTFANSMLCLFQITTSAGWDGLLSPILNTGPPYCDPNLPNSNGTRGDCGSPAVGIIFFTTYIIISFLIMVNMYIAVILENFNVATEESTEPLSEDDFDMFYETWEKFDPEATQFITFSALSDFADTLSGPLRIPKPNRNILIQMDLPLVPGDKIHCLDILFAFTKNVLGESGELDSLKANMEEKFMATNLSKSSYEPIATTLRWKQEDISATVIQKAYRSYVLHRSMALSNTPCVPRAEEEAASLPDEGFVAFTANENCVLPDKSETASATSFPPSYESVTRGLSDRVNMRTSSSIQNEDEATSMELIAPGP
Chain of Cytochrome P450 2D6 (P10635 whole entry): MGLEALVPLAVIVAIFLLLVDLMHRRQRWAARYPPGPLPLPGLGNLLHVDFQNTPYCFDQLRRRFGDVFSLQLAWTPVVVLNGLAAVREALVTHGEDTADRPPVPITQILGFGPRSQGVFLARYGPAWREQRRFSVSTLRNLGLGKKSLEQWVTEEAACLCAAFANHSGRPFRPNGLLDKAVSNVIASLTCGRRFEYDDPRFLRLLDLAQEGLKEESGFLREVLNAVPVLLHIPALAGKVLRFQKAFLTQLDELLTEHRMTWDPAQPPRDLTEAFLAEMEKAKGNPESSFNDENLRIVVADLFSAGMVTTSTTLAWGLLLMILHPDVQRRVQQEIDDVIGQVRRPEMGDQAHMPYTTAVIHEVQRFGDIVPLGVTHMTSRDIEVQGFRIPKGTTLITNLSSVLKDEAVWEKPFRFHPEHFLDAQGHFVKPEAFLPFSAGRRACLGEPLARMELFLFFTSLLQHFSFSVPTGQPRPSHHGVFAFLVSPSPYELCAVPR
Chain of Sodium channel protein type 9 subunit alpha (Homo sapiens) (Q15858 whole entry, looked up): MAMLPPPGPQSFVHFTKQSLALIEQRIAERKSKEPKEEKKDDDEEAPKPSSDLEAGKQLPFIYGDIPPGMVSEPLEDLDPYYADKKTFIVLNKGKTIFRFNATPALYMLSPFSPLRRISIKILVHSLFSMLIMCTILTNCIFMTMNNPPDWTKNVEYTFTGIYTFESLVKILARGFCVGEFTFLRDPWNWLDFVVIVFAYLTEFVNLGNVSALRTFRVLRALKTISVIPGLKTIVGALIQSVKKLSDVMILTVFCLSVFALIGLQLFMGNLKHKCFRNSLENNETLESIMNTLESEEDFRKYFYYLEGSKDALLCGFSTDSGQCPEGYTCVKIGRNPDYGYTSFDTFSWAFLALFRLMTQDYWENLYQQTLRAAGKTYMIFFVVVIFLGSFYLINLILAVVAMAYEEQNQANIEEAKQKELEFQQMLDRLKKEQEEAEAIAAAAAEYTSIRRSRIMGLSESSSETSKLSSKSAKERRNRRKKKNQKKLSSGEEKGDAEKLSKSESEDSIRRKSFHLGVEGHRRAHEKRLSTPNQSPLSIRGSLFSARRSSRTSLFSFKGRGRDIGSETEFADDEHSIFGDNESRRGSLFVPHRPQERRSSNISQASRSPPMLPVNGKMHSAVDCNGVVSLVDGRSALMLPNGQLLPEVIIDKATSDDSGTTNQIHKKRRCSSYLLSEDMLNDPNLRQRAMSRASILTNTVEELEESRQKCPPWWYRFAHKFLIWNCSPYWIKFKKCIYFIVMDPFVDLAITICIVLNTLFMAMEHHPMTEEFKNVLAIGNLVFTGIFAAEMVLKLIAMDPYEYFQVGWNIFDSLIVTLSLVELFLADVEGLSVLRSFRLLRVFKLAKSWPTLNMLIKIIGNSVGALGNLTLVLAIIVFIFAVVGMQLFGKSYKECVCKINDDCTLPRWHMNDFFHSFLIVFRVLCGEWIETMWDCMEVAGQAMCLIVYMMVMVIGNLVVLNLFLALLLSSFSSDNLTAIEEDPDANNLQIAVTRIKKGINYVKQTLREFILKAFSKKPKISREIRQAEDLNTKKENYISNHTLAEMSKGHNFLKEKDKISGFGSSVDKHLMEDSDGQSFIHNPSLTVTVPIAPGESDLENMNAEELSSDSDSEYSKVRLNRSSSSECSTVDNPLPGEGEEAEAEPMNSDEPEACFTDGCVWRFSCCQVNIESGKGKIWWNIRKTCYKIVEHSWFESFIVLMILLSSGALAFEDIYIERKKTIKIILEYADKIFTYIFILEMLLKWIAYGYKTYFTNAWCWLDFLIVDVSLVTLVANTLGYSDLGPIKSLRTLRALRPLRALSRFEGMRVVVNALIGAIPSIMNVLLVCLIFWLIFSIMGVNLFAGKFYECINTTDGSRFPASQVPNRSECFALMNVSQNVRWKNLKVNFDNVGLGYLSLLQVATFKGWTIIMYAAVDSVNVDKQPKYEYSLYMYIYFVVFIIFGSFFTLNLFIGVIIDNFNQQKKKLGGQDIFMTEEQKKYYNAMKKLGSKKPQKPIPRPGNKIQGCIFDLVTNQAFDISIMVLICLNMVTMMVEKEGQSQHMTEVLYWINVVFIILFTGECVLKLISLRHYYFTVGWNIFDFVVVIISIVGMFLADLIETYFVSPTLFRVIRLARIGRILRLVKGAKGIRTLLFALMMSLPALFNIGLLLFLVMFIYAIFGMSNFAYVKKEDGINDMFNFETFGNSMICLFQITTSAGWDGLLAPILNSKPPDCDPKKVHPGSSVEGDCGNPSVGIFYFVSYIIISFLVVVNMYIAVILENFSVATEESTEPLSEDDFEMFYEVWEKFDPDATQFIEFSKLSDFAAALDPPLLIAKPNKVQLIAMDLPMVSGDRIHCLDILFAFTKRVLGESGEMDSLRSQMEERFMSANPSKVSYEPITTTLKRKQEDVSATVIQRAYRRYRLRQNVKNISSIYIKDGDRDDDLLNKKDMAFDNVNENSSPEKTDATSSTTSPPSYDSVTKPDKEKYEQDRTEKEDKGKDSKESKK

| Compound | IC50 [1] [µM] | Activity (Hippocampus [2]) [%] | IC50 [3] [µM] | IC50 (Cytochrome P450 1A2) [µM] | inhibition [4] [%] | inhibition [5] [%] | inhibition at 10 µM [6] [%] | inhibition [7] [%] | inhibition [8] [%] | inhibition [9] [%] | inhibition [11] [%] | inhibition [12] [%] | inhibition [14] [%] | inhibition [15] [%] | inhibition [16] [%] | inhibition [17] [%] | IC50 (Cytochrome P450 2D6) [µM] | inhibition [18] [%] | inhibition [20] [%] | inhibition [26] [%] | other results |
| --- | --- | --- | --- | --- | --- | --- | --- | --- | --- | --- | --- | --- | --- | --- | --- | --- | --- | --- | --- | --- | --- |
| NCc1noc(-c2c3ccccc3nn2Cc2cccc(Cl)c2)n1 | 24 | 17 | 110 | – | – | – | – | – | – | – | – | – | – | – | – | – | – | – | – | – | – |
| NCc1noc(-c2c3ccccc3nn2Cc2ccccc2)n1 | 44.2 | 63 | 6.7 | 0.315 | 51 | 35.8 | 81 | 13 | 65.8 | 84 | 31.5 | 33.8 | 92 | 10.2 | 98 | 78 | > 10 | 29 | 70.8 | – | Activity (Rattus norvegicus [10]): Active; Activity (Rattus norvegicus [13]): Active; Activity (Rattus norvegicus [19]): 10%; Activity (Rattus norvegicus [21]): 60%; Activity [22]: Active; Activity (Rattus norvegicus [23]): Active; IC50 [24]: 1.03 µM |
| Nc1nc(N)c(-c2cc(Cl)cc(Cl)c2Cl)c(CF)n1 | 2.6 | – | 0.04 | – | 56 | 43.4 | 39 | 0.7 | 97.3 | 86 | 62.7 | 75.2 | 44 | 2.3 | 98 | 100 | – | 81.4 | 88.5 | 37 | Activity (Hippocampus [25]): 93% |
| CC(C)(C)OC(=O)NCc1noc(-c2nn(Cc3ccc4c(c3)OCO4)c3ccccc23)n1 | 1 | 0 | – | 4.86 | – | – | – | – | – | – | – | – | – | – | – | – | 3.3 | – | – | – | – |
| NCc1noc(-c2n[nH]c3ccccc23)n1 | 2190 | 10 | – | 0.21 | – | – | – | – | – | – | – | – | – | – | – | – | 1 | – | – | – | – |
| NCc1noc(-c2nn(Cc3ccccc3)c3ccccc23)n1 | 17.5 | 99 | 3.3 | 0.009 | 48 | 1.9 | 48 | 6.6 | 18.7 | 90 | 40.9 | 10.8 | 59 | 9.5 | 97 | 79 | 0.09 | 1.1 | 14.7 | – | Activity (Rattus norvegicus [23]): Active; IC50 [24]: 0.66 µM |
| NCc1noc(-c2nn(CCc3ccccc3)c3ccccc23)n1 | 35 | 49 | – | 0.034 | – | – | – | – | – | – | – | – | – | – | – | – | 1.32 | – | – | – | – |
| Nc1nnc(-c2cccc(Cl)c2Cl)c(N)n1 [LAMOTRIGINE] | 219 | – | 2.6 | – | 44 | – | 40 | – | – | 46 | – | – | 45 | – | 21 | 22 | – | – | – | 23 | inhibition [27]: 18.1%; Activity (Hippocampus [28]): 33%; inhibition [29]: 4.1%; inhibition [30]: 7.9%; inhibition [31]: 17% |
| CN1CCN(c2ncc(-c3cc(Cl)cc(Cl)c3Cl)c(N)n2)CC1 [SIPATRIGINE] | – | – | – | – | 55 | 40.1 | 97 | 21.6 | 63.2 | 76 | 43.4 | 75.2 | 67 | 10.4 | 97 | 61 | – | 37 | 84.6 | 70 | Activity (Hippocampus [28]): 57% |
